Results as given in ChEMBL document CHEMBL1268917, “Synthesis and biological evaluation of radio-iodinated benzimidazoles as SPECT imaging agents for NR2B subtype of NMDA receptor” (Bioorg Med Chem, 2010).

How the values were obtained:
Format in all cases: ADME, organism-based
Liver [1] = assay: Biodistribution in ddY mouse liver assessed per gram of tissue at 14.8 kBq, iv after 5 mins; settings: in vivo
Method in brief: (§1)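 Killed at set times after injection; organs and blood removed, weighed, gamma counted. Data as % injected dose per gram tissue, mean SD, n = 5–6.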

Kidney [2] = assay: Biodistribution in ddY mouse kidney assessed per gram of tissue at 14.8 kBq, iv after 5 mins; settings: in vivo; method in brief: as §1
Intestine [3] = assay: Biodistribution in ddY mouse intestine assessed per gram of tissue at 14.8 kBq, iv after 5 mins; settings: in vivo; method in brief: as §1
Stomach [4] = assay: Biodistribution in ddY mouse stomach assessed per gram of tissue at 14.8 kBq, iv after 5 mins; settings: in vivo
Method in brief: (§2)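 Radioiodinated tracer (14.8 kBq) injected via tail vein into male ddY mice (6 weeks, 30–35 g). Organs removed at set times after injection, weighed and gamma-counted; uptake expressed as % injected dose per gram tissue, mean ± SD, n = 5–6.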

Spleen [5] = assay: Biodistribution in ddY mouse spleen assessed per gram of tissue at 14.8 kBq, iv after 5 mins; settings: in vivo; method in brief: as §2
Pancreas [6] = assay: Biodistribution in ddY mouse pancreas assessed per gram of tissue at 14.8 kBq, iv after 5 mins; settings: in vivo; method in brief: as §2
Heart [7] = assay: Biodistribution in ddY mouse heart assessed per gram of tissue at 14.8 kBq, iv after 5 mins; settings: in vivo; method in brief: as §1
Lung [8] = assay: Biodistribution in ddY mouse lung assessed per gram of tissue at 14.8 kBq, iv after 5 mins; settings: in vivo; method in brief: as §2
Brain [9] = assay: Biodistribution in ddY mouse brain assessed per gram of tissue at 14.8 kBq, iv after 5 mins; settings: in vivo; method in brief: as §1
Blood [10] = assay: Biodistribution in ddY mouse blood assessed per gram of tissue at 14.8 kBq, iv after 30 mins; settings: in vivo, 0.5 h; method in brief: as §1
Liver [11] = assay: Biodistribution in ddY mouse liver assessed per gram of tissue at 14.8 kBq, iv after 30 mins; settings: in vivo, 0.5 h; method in brief: as §1
Kidney [12] = assay: Biodistribution in ddY mouse kidney assessed per gram of tissue at 14.8 kBq, iv after 30 mins; settings: in vivo, 0.5 h; method in brief: as §1
Intestine [13] = assay: Biodistribution in ddY mouse intestine assessed per gram of tissue at 14.8 kBq, iv after 30 mins; settings: in vivo, 0.5 h; method in brief: as §1
Stomach [14] = assay: Biodistribution in ddY mouse stomach assessed per gram of tissue at 14.8 kBq, iv after 30 mins; settings: in vivo, 0.5 h; method in brief: as §2
Spleen [15] = assay: Biodistribution in ddY mouse spleen assessed per gram of tissue at 14.8 kBq, iv after 30 mins; settings: in vivo, 0.5 h; method in brief: as §2
Pancreas [16] = assay: Biodistribution in ddY mouse pancreas assessed per gram of tissue at 14.8 kBq, iv after 30 mins; settings: in vivo, 0.5 h; method in brief: as §2
Heart [17] = assay: Biodistribution in ddY mouse heart assessed per gram of tissue at 14.8 kBq, iv after 30 mins; settings: in vivo, 0.5 h; method in brief: as §1
Lung [18] = assay: Biodistribution in ddY mouse lung assessed per gram of tissue at 14.8 kBq, iv after 30 mins; settings: in vivo, 0.5 h; method in brief: as §2
Brain [19] = assay: Biodistribution in ddY mouse brain assessed per gram of tissue at 14.8 kBq, iv after 30 mins; settings: in vivo, 0.5 h; method in brief: as §1
Blood [20] = assay: Biodistribution in ddY mouse blood assessed per gram of tissue at 14.8 kBq, iv after 60 mins; settings: in vivo, 1 h; method in brief: as §1
Liver [21] = assay: Biodistribution in ddY mouse liver assessed per gram of tissue at 14.8 kBq, iv after 60 mins; settings: in vivo, 1 h; method in brief: as §2
Kidney [22] = assay: Biodistribution in ddY mouse kidney assessed per gram of tissue at 14.8 kBq, iv after 60 mins; settings: in vivo, 1 h; method in brief: as §1
Intestine [23] = assay: Biodistribution in ddY mouse intestine assessed per gram of tissue at 14.8 kBq, iv after 60 mins; settings: in vivo, 1 h; method in brief: as §1
Stomach [24] = assay: Biodistribution in ddY mouse stomach assessed per gram of tissue at 14.8 kBq, iv after 60 mins; settings: in vivo, 1 h; method in brief: as §2
Spleen [25] = assay: Biodistribution in ddY mouse spleen assessed per gram of tissue at 14.8 kBq, iv after 60 mins; settings: in vivo, 1 h; method in brief: as §2
Pancreas [26] = assay: Biodistribution in ddY mouse pancreas assessed per gram of tissue at 14.8 kBq, iv after 60 mins; settings: in vivo, 1 h; method in brief: as §2
Heart [27] = assay: Biodistribution in ddY mouse heart assessed per gram of tissue at 14.8 kBq, iv after 60 mins; settings: in vivo, 1 h; method in brief: as §1
Lung [28] = assay: Biodistribution in ddY mouse lung assessed per gram of tissue at 14.8 kBq, iv after 60 mins; settings: in vivo, 1 h; method in brief: as §2
Brain [29] = assay: Biodistribution in ddY mouse brain assessed per gram of tissue at 14.8 kBq, iv after 60 mins; settings: in vivo, 1 h; method in brief: as §1
Blood [30] = assay: Biodistribution in ddY mouse blood assessed per gram of tissue at 14.8 kBq, iv after 180 mins; settings: in vivo, 3 h; method in brief: as §1

`CS(=O)(=O)Nc1ccc2nc(CN3CCC(Cc4ccc([125I])cc4)CC3)[nH]c2c1` gave a Drug uptake (Liver [1]) of 19.35 % ID/g, a Drug uptake (Kidney [2]) of 10.99 % ID/g and a Drug uptake (Intestine [3]) of 1.58 % ID/g. For the same molecule, the Drug uptake (Stomach [4]) was 1.28 % ID/g, the Drug uptake (Spleen [5]) was 3.19 % ID/g and the Drug uptake (Pancreas [6]) was 3.09 % ID/g. The Drug uptake (Heart [7]) was 5.83 % ID/g, the Drug uptake (Lung [8]) was 3.52 % ID/g and the Drug uptake (Brain [9]) was 0.44 % ID/g. It also gave a Drug uptake (Blood [10]) of 0.53 % ID/g, a Drug uptake (Liver [11]) of 16.67 % ID/g and a Drug uptake (Kidney [12]) of 8.79 % ID/g. For the same molecule, the Drug uptake (Intestine [13]) was 3.07 % ID/g, the Drug uptake (Stomach [14]) was 2.24 % ID/g and the Drug uptake (Spleen [15]) was 2.91 % ID/g. The Drug uptake (Pancreas [16]) was 3.71 % ID/g, the Drug uptake (Heart [17]) was 4.29 % ID/g and the Drug uptake (Lung [18]) was 1.86 % ID/g. For the same molecule, the Drug uptake (Brain [19]) was 0.5 % ID/g, the Drug uptake (Blood [20]) was 0.54 % ID/g and the Drug uptake (Liver [21]) was 13.74 % ID/g. For the same molecule, the Drug uptake (Kidney [22]) was 8.52 % ID/g, the Drug uptake (Intestine [23]) was 3.79 % ID/g and the Drug uptake (Stomach [24]) was 2.4 % ID/g. The Drug uptake (Spleen [25]) was 2.78 % ID/g, the Drug uptake (Pancreas [26]) was 4.55 % ID/g and the Drug uptake (Heart [27]) was 4.35 % ID/g. It also gave a Drug uptake (Lung [28]) of 1.7 % ID/g, a Drug uptake (Brain [29]) of 0.52 % ID/g and a Drug uptake (Blood [30]) of 0.55 % ID/g.
